{"data": "Experimental data collected from several papers", "note": "Compare with care: the assays were run in different laboratories."}
{"SMILES": "Nc1ncnc2c1ncn2[C@@H]1O[C@H](CO)[C@@H](O)[C@H]1O", "assay": "tubulin polymerisation, inhibitor", "conditions": "10 µM", "quantity": "inhibition", "result": "17.9%"}
{"SMILES": "Cc1ccc(-c2nc3ccccc3s2)cc1NC(=O)c1cc([N+](=O)[O-])c(F)cc1F", "target or system": "Leishmania mexicana", "assay": "parasite growth", "system": "J774.A1", "conditions": "intracellular, amastigote", "quantity": "EC50", "result": "640 nM"}
{"SMILES": "CC1(C)CC[C@]2(C)CC[C@]3(C)[C@H]4CC=C5[C@@H](CC[C@H](O)C5(C)C)[C@]4(C)CC[C@@]3(C)[C@@H]2C1", "assay": "tubulin polymerisation, inhibitor", "conditions": "10 µM", "quantity": "inhibition", "result": "17%"}
{"SMILES": "O=C1NC(=S)S/C1=C\\c1ccc(-c2ccc(N(c3ccccc3)c3ccccc3)cc2)cc1", "target or system": "Staphylococcus epidermidis", "assay": "microbial growth, broth dilution", "system": "ATCC12228", "quantity": "MIC", "result": "125 µg/mL"}
{"SMILES": "CC1(C)CC[C@]2(C(=O)OCc3ccccc3[N+](=O)[O-])CC[C@]3(C)C(=CC[C@@H]4[C@@]5(C)CC[C@H](O)[C@@](C)(CO)[C@@H]5CC[C@]43C)[C@@H]2C1", "target or system": "Leishmania mexicana", "assay": "parasite growth, resazurin", "conditions": "50 µM, amastigote", "quantity": "inhibition", "result": "100%"}
{"SMILES": "C/C=C(/C)C(=O)O[C@@H]1[C@H](OC(C)=O)c2c(ccc3ccc(=O)oc23)OC1(C)C", "assay": "tubulin polymerisation, inhibitor", "conditions": "10 µM", "quantity": "inhibition", "result": "24.8%"}
{"SMILES": "CC(=O)N1CCN(C(=O)N[C@]23CCC(C)(C)C[C@H]2C2=CC[C@@H]4[C@@]5(C)CC[C@@H]6OC(C)(C)OC[C@@]6(C)[C@@H]5CC[C@@]4(C)[C@]2(C)CC3)CC1", "target or system": "Leishmania mexicana", "assay": "parasite growth, resazurin", "conditions": "50 µM, amastigote", "quantity": "inhibition", "result": "100%"}
{"SMILES": "O=C1NC(=S)S/C1=C\\c1c2ccccc2c(-c2ccc(N(c3ccccc3)c3ccccc3)cc2)c2ccccc12", "target or system": "Staphylococcus epidermidis", "assay": "microbial killing, broth dilution", "system": "ATCC12228", "quantity": "MBC", "result": "> 1000 µg/mL"}
{"SMILES": "CC1(C)CC[C@]2(NC(=O)N3CCC[C@H]3CO)CC[C@]3(C)C(=CC[C@@H]4[C@@]5(C)CC[C@@H]6OC(C)(C)OC[C@@]6(C)[C@@H]5CC[C@]43C)[C@@H]2C1", "target or system": "Leishmania mexicana", "assay": "parasite growth, resazurin", "conditions": "50 µM, amastigote", "quantity": "inhibition", "result": "95.8%"}
{"SMILES": "O=C(O)CN1C(=O)/C(=C/c2c3ccccc3c(-c3ccc(N(c4ccccc4)c4ccccc4)cc3)c3ccccc23)NC1=S", "target or system": "Staphylococcus epidermidis", "assay": "microbial killing, broth dilution", "system": "ATCC12228", "quantity": "MBC", "result": "> 1000 µg/mL"}
{"SMILES": "CC[C@H](CC[C@@H](C)[C@H]1CC[C@H]2[C@@H]3CC=C4C[C@@H](O[C@@H]5O[C@H](CO)[C@@H](O)[C@H](O)[C@H]5O)CC[C@]4(C)[C@H]3CC[C@]12C)C(C)C", "assay": "tubulin polymerisation, inhibitor", "conditions": "10 µM", "quantity": "inhibition", "result": "14.4%"}
{"SMILES": "Cc1ccc(-c2nc3ccccc3s2)cc1NC(=O)c1cc([N+](=O)[O-])ccc1Cl", "target or system": "Leishmania mexicana", "assay": "parasite growth", "system": "J774.A1", "conditions": "intracellular, amastigote", "quantity": "EC50", "result": "> 10000 nM"}
{"SMILES": "CC1(C)CC[C@]2(NC(=O)N[C@H]3C(O)O[C@H](CO)[C@@H](O)[C@@H]3O)CC[C@]3(C)C(=CC[C@@H]4[C@@]5(C)CC[C@@H]6OC(C)(C)OC[C@@]6(C)[C@@H]5CC[C@]43C)[C@@H]2C1 (some centres unmarked)", "target or system": "Leishmania mexicana", "assay": "parasite growth, resazurin", "conditions": "50 µM, amastigote", "quantity": "inhibition", "result": "97.2%"}
{"SMILES": "O=C(Nc1ccc(Cl)c(Cl)c1)c1cc([N+](=O)[O-])c(F)cc1Cl", "target or system": "Leishmania mexicana", "assay": "parasite growth", "system": "J774.A1", "conditions": "intracellular, amastigote", "quantity": "EC50", "result": "950 nM"}
{"SMILES": "CN(C[C@H](O)[C@@H](O)[C@H](O)[C@H](O)CO)C(=O)N[C@]12CCC(C)(C)C[C@H]1C1=CC[C@@H]3[C@@]4(C)CC[C@@H]5OC(C)(C)OC[C@@]5(C)[C@@H]4CC[C@@]3(C)[C@]1(C)CC2", "target or system": "Leishmania mexicana", "assay": "parasite growth, resazurin", "conditions": "50 µM, amastigote", "quantity": "inhibition", "result": "99%"}
{"SMILES": "Cc1ccc(-c2nc3ccccc3s2)cc1NC(=O)c1cc([N+](=O)[O-])ccc1O", "target or system": "Leishmania mexicana", "assay": "parasite growth", "system": "J774.A1", "conditions": "intracellular, amastigote", "quantity": "EC50", "result": "> 10000 nM"}
{"SMILES": "CC(=O)O[C@@H]1c2c(ccc3ccc(=O)oc23)OC(C)(C)[C@@H]1OC(=O)C1(C)OC1C (some centres unmarked)", "assay": "tubulin polymerisation, inhibitor", "conditions": "10 µM", "quantity": "inhibition", "result": "32.8%"}
{"SMILES": "O=C(O)CN1C(=O)/C(=C/c2ccc(-c3ccc(N(c4ccccc4)c4ccccc4)cc3)c3ccccc23)NC1=S", "target or system": "Staphylococcus epidermidis", "assay": "microbial killing, broth dilution", "system": "ATCC12228", "quantity": "MBC", "result": "> 1000 µg/mL"}
{"SMILES": "C[C@H](O)[C@H](O)[C@@H](O)[C@@H](O)[C@@H]1OC[C@@]2(C)[C@@H]3CC[C@]4(C)[C@H](CC=C5[C@@H]6CC(C)(C)CC[C@]6(C(=O)O)CC[C@]54C)[C@@]3(C)CC[C@@H]2O1", "target or system": "Leishmania mexicana", "assay": "parasite growth, resazurin", "conditions": "50 µM, amastigote", "quantity": "inhibition", "result": "100%"}
{"SMILES": "O=c1c(O[C@@H]2O[C@H](CO)[C@@H](O)[C@H](O)[C@H]2O)c(-c2ccc(O)cc2)oc2cc(O)cc(O)c12", "assay": "tubulin polymerisation, inhibitor", "conditions": "10 µM", "quantity": "inhibition", "result": "21.2%"}
{"SMILES": "CC1(C)CC[C@]2(CO)CC[C@]3(C)C(=CC[C@@H]4[C@@]5(C)CC[C@@H]6O[C@H]([C@H](O)[C@@H](O)[C@H](O)CO)OC[C@@]6(C)[C@@H]5CC[C@]43C)[C@@H]2C1", "target or system": "Leishmania mexicana", "assay": "parasite growth, resazurin", "conditions": "50 µM, amastigote", "quantity": "inhibition", "result": "98.7%"}
{"SMILES": "O=C(O)CN1C(=O)/C(=C/c2ccc(-c3ccc(N(c4ccccc4)c4ccccc4)cc3)c3ccccc23)SC1=S", "target or system": "Staphylococcus epidermidis", "assay": "microbial growth, broth dilution", "system": "ATCC12228", "quantity": "MIC", "result": "500 µg/mL"}
{"SMILES": "O=c1c(O)c(-c2ccc(O)cc2)oc2cc(O)cc(O)c12", "assay": "tubulin polymerisation, inhibitor", "conditions": "10 µM", "quantity": "inhibition", "result": "15%"}
